In data set [1] the target is T1, Recombinant human MAO-A (Homo sapiens, UniProt P21397).
T1 sequence (P21397 1-527): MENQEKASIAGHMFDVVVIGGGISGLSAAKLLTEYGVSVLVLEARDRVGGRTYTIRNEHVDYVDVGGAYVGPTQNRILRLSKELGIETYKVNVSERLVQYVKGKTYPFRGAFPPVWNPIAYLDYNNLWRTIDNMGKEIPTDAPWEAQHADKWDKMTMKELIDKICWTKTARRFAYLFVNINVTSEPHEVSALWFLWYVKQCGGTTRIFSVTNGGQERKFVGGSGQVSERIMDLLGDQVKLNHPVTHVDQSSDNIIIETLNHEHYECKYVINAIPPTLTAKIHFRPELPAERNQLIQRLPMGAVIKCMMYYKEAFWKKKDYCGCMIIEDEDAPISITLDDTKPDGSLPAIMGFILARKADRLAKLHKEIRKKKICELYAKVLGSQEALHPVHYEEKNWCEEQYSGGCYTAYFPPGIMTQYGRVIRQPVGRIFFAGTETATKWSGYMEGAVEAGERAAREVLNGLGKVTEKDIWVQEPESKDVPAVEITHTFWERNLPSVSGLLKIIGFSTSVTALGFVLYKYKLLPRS
Kind of data set: MAO-A inhibition enzyme assay. Format: biochemical. The conditions noted are these: for remaining activity at 10 µM: read-out: residual activities at 10 μM (%) MAO-A.

In data set [2] the target is T2, Recombinant human MAO-B (Homo sapiens, UniProt P27338).
T2 sequence (P27338 1-520): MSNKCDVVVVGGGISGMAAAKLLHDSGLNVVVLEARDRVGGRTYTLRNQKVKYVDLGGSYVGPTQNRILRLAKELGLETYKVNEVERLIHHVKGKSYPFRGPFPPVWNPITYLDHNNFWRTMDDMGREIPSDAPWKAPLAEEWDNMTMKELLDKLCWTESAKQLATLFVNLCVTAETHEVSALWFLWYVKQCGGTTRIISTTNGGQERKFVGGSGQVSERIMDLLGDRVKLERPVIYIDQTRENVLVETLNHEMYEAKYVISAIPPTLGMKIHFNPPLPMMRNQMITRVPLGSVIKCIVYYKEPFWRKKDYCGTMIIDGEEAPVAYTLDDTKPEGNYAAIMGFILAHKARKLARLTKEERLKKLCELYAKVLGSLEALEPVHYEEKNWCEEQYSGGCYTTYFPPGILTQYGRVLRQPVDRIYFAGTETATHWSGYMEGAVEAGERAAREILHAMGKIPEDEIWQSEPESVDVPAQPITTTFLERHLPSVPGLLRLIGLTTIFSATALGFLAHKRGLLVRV
Kind of data set: MAO-B inhibition enzyme assay. In kind it is biochemical. The conditions noted are these: for SI (selectivity index): IC50 for MAO-A / IC50 for MAO-B; for remaining activity at 10 µM: read-out: residual activities at 10 μM (%) MAO-B.

Data set [3] concerns the target T2, Recombinant human MAO-B. In words: MAO-B enzyme kinetics. In kind it is biochemical. The conditions noted are these: for type of MAO-B inhibition: Lineweaver-Burk plot. The method, boiled down:
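Recombinant human MAO-B in 50 mM sodium phosphate (pH 7.2), 25 °C, 30 min. Benzylamine was the substrate, tested at five concentrations, and product formation was followed continuously as absorbance change at 250 nm. Reactions were started by adding substrate to the enzyme mixture, with three inhibitor conditions per test compound. Inhibition type came from Lineweaver–Burk plots and Ki from secondary plots.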

In data set [4] the target is T2, Recombinant human MAO-B. In words: Reversibility of MAO-B inhibition by dialysis. Format: biochemical. The conditions noted are these: dialysis method.
A short description of data set [5]: BBB permeability assay. The settings on record: for Papp / prediction (BBB permeation): PAMPA; for prediction (BBB permeation): class from Pe. Format: in vitro ADME. The method, boiled down:
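Passive BBB permeation is estimated with a non-cell PAMPA: a filter membrane (0.45 µm pore, 125 µm thick) soaked in n-dodecane sits between donor and acceptor wells. Test compound stocks (10 mM in DMSO, kept at 0 °C) are diluted in buffer to final 1, 0.1 and 0.01 mM, with DMSO below 1% (v/v). Pe is calculated from donor and receptor absorbance, filter area (0.45 cm²), compartment volumes and time.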

`O=C(NN=Cc1ccc(F)cc1)c1ccc(F)cc1` [ACH14]: in data set [1], the IC50 worked out at 19.6 ± 1.41 µM and the remaining activity at 10 µM worked out at 63.8 ± 1.76%. Also, in data set [2], the IC50 came to 0.15 ± 0.02 µM, the “SI (selectivity index)” value is on record as 130.47 and the remaining activity at 10 µM was -14.4%. Further, in data set [3], the inhibitory constant (Ki) stood at 0.1 ± 0.038 µM and the “type of MAO-B inhibition” value is on record as “competitive MAO-B inhibitors”. For the same compound, the “reversibility of MAO-B inhibition” value in data set [4] was “reversible inhibitors of MAO-B”. In data set [5], the apparent permeability (Papp) was found to be 4.98 ×10⁻⁶ cm/s and the “prediction (BBB permeation)” value was “CNS+ (Pe > 4.00 × 10^–6 cm/s: CNS+ (high permeation))”.

Take `O=C(NN=Cc1ccc(F)cc1)c1ccccc1` [ACH3]: the 50% inhibitory concentration (IC50) in data set [1] is greater than 40 µM; in data set [2] it was 0.22 ± 0.02 µM. Besides, the results for the remaining activity at 10 µM in data set [1] and in data set [2] were 109 ± 7.07% and 7.08 ± 1.25%, respectively.

With `C#CCN(C)[C@H](C)Cc1ccccc1` [selegiline, reference compound], in data set [5] (PAMPA effective permeability), the “Pe (cm/s)” value is given as 5.69 ± 0.04 cm/s. Moreover, the “prediction (BBB permeation)” value in data set [5] is “CNS+ (Pe > 4.00 × 10^–6 cm/s: CNS+ (high permeation))”.

As for `O=C(NN=Cc1ccc(Br)cc1)c1ccc(Br)cc1` [ACH9], in data set [1], the IC50 is greater than 40 µM and the remaining activity at 10 µM is 101 ± 1.86%. In data set [2], the 50% inhibitory concentration (IC50) was greater than 40 µM and the remaining activity at 10 µM came out at 98.2%.

With `O=C(NN=Cc1ccc(Cl)cc1)c1ccccc1` [ACH1], in data set [1], the IC50 was greater than 40 µM and the remaining activity at 10 µM was 96 ± 8.49%. In data set [2], the IC50 came to 0.36 ± 0.04 µM and the remaining activity at 10 µM stood at 10.7 ± 2.52%.

On to `O=C(NN=Cc1ccc(Cl)cc1)c1ccc(Cl)cc1` [ACH4], for which, in data set [1], the half-inhibitory concentration (IC50) is greater than 40 µM and the remaining activity at 10 µM came to 92.1 ± 1.86%. Further, in data set [2], the IC50 was 0.37 ± 0.006 µM, the “SI (selectivity index)” value was greater than 108.11 and the remaining activity at 10 µM worked out at 20.2 ± 1.68%.

Regarding `O=C(NN=Cc1ccc(Cl)cc1)c1ccc(F)cc1` [ACH12], in data set [1], the concentration for half-maximal inhibition (IC50) was determined as 4.85 ± 0.83 µM and the remaining activity at 10 µM came to 37.6 ± 2.24%. Besides, in data set [2], the 50% inhibitory concentration (IC50) stood at 5.6 ± 0.1 µM, the “SI (selectivity index)” value amounted to 0.87 and the remaining activity at 10 µM amounted to 33.8%.

With `O=C(NN=Cc1ccc(F)cc1)c1ccc(Cl)cc1` [ACH6], in data set [1], the IC50 was greater than 40 µM and the remaining activity at 10 µM was 117 ± 1.86%. Further, in data set [2], the 50% inhibitory concentration (IC50) was determined as 8 ± 0.037 µM, the “SI (selectivity index)” value is reported as greater than 5.00 and the remaining activity at 10 µM amounted to 46.4 ± 1.68%.

As to `O=C(NN=Cc1ccccc1)c1ccc(Br)cc1` [ACH11], in data set [1], the 50% inhibitory concentration (IC50) is greater than 40 µM and the remaining activity at 10 µM amounted to 102 ± 4.64%. For the same compound, in data set [2], the concentration for half-maximal inhibition (IC50) is 5.2 ± 0.056 µM, the “SI (selectivity index)” value is on record as greater than 7.69 and the remaining activity at 10 µM stood at 39 ± 5.61%.

As for `O=C(NN=Cc1ccc(Br)cc1)c1ccc(F)cc1` [ACH13], in data set [1], the half-inhibitory concentration (IC50) came to 11.6 ± 0.07 µM and the remaining activity at 10 µM stood at 38.5 ± 5.44%. Moreover, in data set [2], the IC50 worked out at 0.18 ± 0.01 µM, the “SI (selectivity index)” value turned out to be 64.44 and the remaining activity at 10 µM is -50.9%.

For the compound `O=C(NN=Cc1ccccc1)c1ccc(Cl)cc1` [ACH7], in data set [1], the half-inhibitory concentration (IC50) is greater than 40 µM and the remaining activity at 10 µM turned out to be 127 ± 3.48%. For the same compound, in data set [2], the IC50 was determined as 12.8 ± 0.026 µM, the “SI (selectivity index)” value was greater than 3.13 and the remaining activity at 10 µM stood at 43.5 ± 4.56%.

Turning to `O=C(NN=Cc1ccc(Br)cc1)c1ccccc1` [ACH2], the values for the IC50 in data set [1] and in data set [2] were greater than 40 µM and 1.65 ± 0.21 µM, respectively. The remaining activity at 10 µM in data set [1] stood at 131 ± 2.9%; in data set [2] it was 30.2 ± 0.95%.

`O=C(NN=Cc1ccc(F)cc1)c1ccc(Br)cc1` [ACH10]: in data set [1], the half-inhibitory concentration (IC50) worked out at 23.4 ± 0.56 µM and the remaining activity at 10 µM worked out at 61.8 ± 6.24%. For the same compound, in data set [2], the half-maximal inhibitory concentration (IC50) amounted to 0.14 ± 0.011 µM, the “SI (selectivity index)” value stood at 167.29 and the remaining activity at 10 µM worked out at 11.7 ± 1.42%. Besides, in data set [3], the Ki amounted to 0.097 ± 0.0021 µM and the “type of MAO-B inhibition” value is recorded as “competitive MAO-B inhibitors”. Further, in data set [4], the “reversibility of MAO-B inhibition” value is “reversible inhibitors of MAO-B”. In addition, in data set [5], the Papp worked out at 5.12 ×10⁻⁶ cm/s and the “prediction (BBB permeation)” value is reported as “CNS+ (Pe > 4.00 × 10^–6 cm/s: CNS+ (high permeation))”.

Regarding `O=C(NN=Cc1ccc(Br)cc1)c1ccc(Cl)cc1` [ACH5], in data set [1], the IC50 is greater than 40 µM and the remaining activity at 10 µM was determined as 70.6 ± 4.16%. For the same compound, in data set [2], the IC50 came out at 1.54 ± 0.04 µM, the “SI (selectivity index)” value is listed as greater than 25.97 and the remaining activity at 10 µM came to 35.8 ± 1.88%.

`O=C(NN=Cc1ccc(Cl)cc1)c1ccc(Br)cc1` [ACH8]: in data set [1], the half-maximal inhibitory concentration (IC50) turned out to be 20.2 ± 0.57 µM and the remaining activity at 10 µM turned out to be 59.6 ± 3.12%. Also, in data set [2], the IC50 is 0.2 ± 0.09 µM, the “SI (selectivity index)” value is listed as 101.10 and the remaining activity at 10 µM was found to be 18.3 ± 3.45%.

Source of the values: PMC10733988 (ACS Omega, 2023).
